Results as given in ChEMBL document CHEMBL3817726, “Chemically Diverse Group I p21-Activated Kinase (PAK) Inhibitors Impart Acute Cardiovascular Toxicity with a Narrow Therapeutic Window” (J Med Chem, 2016).
In brackets after ≈: the same amount, converted by molar mass.

Columns and labels:
[1] = Cmax associated with acute adverse effect in mouse at 25 to 50 mg/kg, po; type: ADME, organism-based; conditions: in vivo
Method in brief: (§1)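 Mouse tolerability studies tested multiple doses, given orally or intraperitoneally. Plasma drug concentrations were measured, including at a 15 min time point. The minimum concentration associated with adverse clinical signs or death was taken as the adverse Cmax and was converted to an unbound value.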

[2] = biological target: Serine/threonine-protein kinase PAK 1 (Homo sapiens, UniProt Q13153); assay: Inhibition of human recombinant N-terminal 6-His-tagged PAK1 kinase domain (249 to 545 residues) expressed in Escherichia coli BL21(DE3) assessed as phosphorylation of coumarin labeled FRET peptide substrate at Ser/Thr19 preincubated for 10 mins followed by ATP addition measured after 60 mins by Z'-LYTE assay
Chain of Serine/threonine-protein kinase PAK 1 (Q13153 whole entry, the tested form may be a part): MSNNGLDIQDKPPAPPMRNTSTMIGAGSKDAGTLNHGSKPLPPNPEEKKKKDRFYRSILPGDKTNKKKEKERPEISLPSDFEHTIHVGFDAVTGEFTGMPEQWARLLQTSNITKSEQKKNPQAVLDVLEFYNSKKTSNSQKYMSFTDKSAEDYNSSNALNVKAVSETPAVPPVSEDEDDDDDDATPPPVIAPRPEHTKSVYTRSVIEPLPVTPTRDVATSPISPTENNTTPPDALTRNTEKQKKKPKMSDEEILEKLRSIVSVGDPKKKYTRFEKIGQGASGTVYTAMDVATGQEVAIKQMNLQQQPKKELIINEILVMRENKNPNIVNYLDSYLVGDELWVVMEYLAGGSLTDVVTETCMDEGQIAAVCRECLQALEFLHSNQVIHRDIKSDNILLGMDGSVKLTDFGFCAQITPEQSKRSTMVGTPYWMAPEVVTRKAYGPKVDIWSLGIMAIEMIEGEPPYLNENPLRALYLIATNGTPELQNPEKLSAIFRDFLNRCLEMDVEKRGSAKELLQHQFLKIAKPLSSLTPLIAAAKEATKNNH

[3] = Ratio of fCmax associated with acute adverse effect in mouse at 25 to 50 mg/kg, po to IC50 for PAK1/2-mediated phosphorylation of MEK1 at serine 298 in human EBC1 cells
Method in brief: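 Mouse tolerability studies at multiple doses, given p.o. or i.p. Total plasma concentrations were converted to unbound levels. The minimum unbound Cmax linked to adverse effects was set against the cellular IC50 for inhibition of MEK1 S298 phosphorylation.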

Mus musculus [4] = assay: fCmax associated with acute adverse effect in mouse at 25 to 50 mg/kg, po; type: ADME, organism-based; conditions: in vivo
Method in brief: (§2)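 Mouse tolerability studies at multiple doses, oral or intraperitoneal. Minimum unbound plasma concentration associated with adverse effects (total Cmax converted to unbound) compared with IC50 for inhibition of MEK1 S298 phosphorylation in cells.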

[5] = biological target: Serine/threonine-protein kinase PAK 1/PAK 2 (Homo sapiens, UniProt Q13177+Q13153); assay: Inhibition of PAK1/2 in human EBC1 cells assessed as phosphorylation of MEK1 at serine 298 after 2 hrs by HTRF assay; type: cell-based
[6] = Fraction unbound in mouse plasma at 25 to 50 mg/kg, po; type: ADME, organism-based
[7] = biological target: Serine/threonine-protein kinase PAK 2 (Homo sapiens, UniProt Q13177); assay: Inhibition of human recombinant PAK2 assessed as phosphorylation of coumarin labeled FRET peptide substrate at Ser/Thr19 preincubated for 10 mins followed by ATP addition measured after 60 mins by Z'-LYTE assay
Chain of Serine/threonine-protein kinase PAK 2 (Q13177 whole entry): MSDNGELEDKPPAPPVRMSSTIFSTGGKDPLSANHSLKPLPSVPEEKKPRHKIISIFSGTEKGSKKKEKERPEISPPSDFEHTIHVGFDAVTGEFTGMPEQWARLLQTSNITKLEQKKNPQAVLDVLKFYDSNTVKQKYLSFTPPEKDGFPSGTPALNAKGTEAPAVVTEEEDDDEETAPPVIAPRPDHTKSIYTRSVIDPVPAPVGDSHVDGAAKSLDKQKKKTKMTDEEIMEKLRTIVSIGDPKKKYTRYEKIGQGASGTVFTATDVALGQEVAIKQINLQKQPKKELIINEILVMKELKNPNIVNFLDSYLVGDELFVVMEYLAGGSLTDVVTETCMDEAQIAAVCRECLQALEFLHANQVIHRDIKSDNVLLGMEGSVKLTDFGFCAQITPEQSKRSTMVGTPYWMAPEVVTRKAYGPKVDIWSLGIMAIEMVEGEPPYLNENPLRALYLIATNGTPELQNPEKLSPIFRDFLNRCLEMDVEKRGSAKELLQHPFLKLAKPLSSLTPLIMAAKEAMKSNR

Mus musculus [8] = assay: Toxicity in mouse assessed as mortality at 12.5 mg/kg, po after 0.5 hrs; type: organism-based; conditions: in vivo
Method in brief: (§3)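 Mouse tolerability study at multiple oral doses, with lethality and clinical signs monitored after dosing. Plasma drug concentrations were measured, and the minimum unbound concentration linked to adverse effects was compared with the cellular pMEK S298 IC₅₀.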

[9] = Plasma concentration in mouse at 25 mg/kg, po at 15 mins; type: ADME, organism-based
[10] = Cmax associated with acute adverse effect in mouse at 12.5 to 25 mg/kg, po; type: ADME, organism-based; conditions: in vivo; method in brief: as §1
Homo sapiens = species: Homo sapiens; assay: Selectivity for human recombinant N-terminal 6-His-tagged PAK1 kinase domain (249 to 545 residues) over LCK (unknown origin)
[11] = Kinetic solubility of the compound at pH 7.4; type: physicochemical; conditions: buffer, read-out: Kinetic_solubility
[12] = Efflux ratio of permeability across basolateral to apical side over apical to basolateral side in MDCK cells at 10 uM after 60 mins; type: ADME, cell-based, Canis lupus familiaris; conditions: dog
[13] = Ratio of fCmax associated with acute adverse effect in mouse at 12.5 to 25 mg/kg, po to IC50 for PAK1/2-mediated phosphorylation of MEK1 at serine 298 in human EBC1 cells
Method in brief: (§4)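 Mice were dosed at multiple levels, orally or intraperitoneally, and monitored for acute adverse signs. The minimum unbound plasma Cmax associated with adverse effects was converted from total drug concentration and compared with the cellular IC50 for phospho-MEK1 S298 inhibition.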

Plasma = assay: Unbound drug concentration in mouse plasma at 25 mg/kg, po at 0.25 hrs; conditions: in vivo
Mus musculus [14] = assay: Toxicity in mouse assessed as mortality at 12.5 mg/kg, po after 0.25 hrs; type: organism-based; conditions: in vivo
[15] = Plasma concentration in mouse at 25 mg/kg, po at 0.25 hrs
[16] = Lipophilicity, log D of the compound at pH 7.4; type: physicochemical; conditions: buffer
[17] = Fraction unbound in mouse plasma at 12.5 to 25 mg/kg, po; type: ADME, organism-based
[18] = Plasma concentration in mouse at 12.5 mg/kg, po at 0.5 hrs; type: ADME, organism-based
Mus musculus [19] = assay: Toxicity in mouse assessed as mortality at 25 mg/kg, po after 2 hrs; type: organism-based; conditions: in vivo; method in brief: as §3
[20] = Apparent permeability across apical to basolateral side in MDCK cells at 10 uM after 60 mins; type: ADME, cell-based, Canis lupus familiaris; conditions: dog
Mus musculus [21] = assay: fCmax associated with acute adverse effect in mouse at 12.5 to 25 mg/kg, po; type: ADME, organism-based; conditions: in vivo; method in brief: as §2
[22] = Ratio of fCmax associated with acute adverse effect in mouse at 100 to 200 mg/kg, ip to IC50 for PAK1/2-mediated phosphorylation of MEK1 at serine 298 in human EBC1 cells
Mus musculus [23] = assay: fCmax associated with acute adverse effect in mouse at 100 to 200 mg/kg, ip; type: ADME, organism-based; conditions: in vivo; method in brief: as §2
[24] = Cmax associated with acute adverse effect in mouse at 100 to 200 mg/kg, ip; type: ADME, organism-based; conditions: in vivo; method in brief: as §1
[25] = Fraction unbound in mouse plasma at 100 to 200 mg/kg, ip; type: ADME, organism-based
[26] = Cmax associated with acute adverse effect in mouse at 50 to 100 mg/kg, ip; type: ADME, organism-based; conditions: in vivo; method in brief: as §1
[27] = Ratio of fCmax associated with acute adverse effect in mouse at 50 to 100 mg/kg, ip to IC50 for PAK1/2-mediated phosphorylation of MEK1 at serine 298 in human EBC1 cells; method in brief: as §2
[28] = Fraction unbound in mouse plasma at 50 to 100 mg/kg, ip; type: ADME, organism-based
Mus musculus [29] = assay: fCmax associated with acute adverse effect in mouse at 50 to 100 mg/kg, ip; type: ADME, organism-based; conditions: in vivo; method in brief: as §2
[30] = Cmax associated with acute adverse effect in rat; type: ADME, organism-based; conditions: in vivo
[31] = Cmax associated with acute adverse effect in mouse at 60 to 80 mg/kg, po; type: ADME, organism-based; conditions: in vivo; method in brief: as §1
Mus musculus [32] = assay: Toxicity in mouse assessed as darkened blood at 60 to 80 mg/kg, po; type: organism-based; conditions: in vivo
Rattus norvegicus [33] = species: Rattus norvegicus; assay: fCmax associated with acute adverse effect in rat; type: ADME, organism-based; conditions: in vivo
Rattus norvegicus [34] = species: Rattus norvegicus; assay: Toxicity in rat assessed as slow blood flow; type: organism-based; conditions: in vivo
Mus musculus [35] = assay: Toxicity in mouse assessed as hypoactivity at 60 to 80 mg/kg, po; type: organism-based; conditions: in vivo
Mus musculus [36] = assay: fCmax associated with acute adverse effect in mouse at 60 to 80 mg/kg, po; type: ADME, organism-based; conditions: in vivo; method in brief: as §2
Rattus norvegicus [37] = species: Rattus norvegicus; assay: Toxicity in rat assessed as hypoactivity; type: organism-based; conditions: in vivo
Mus musculus [38] = assay: Toxicity in mouse assessed as slow blood flow at 60 to 80 mg/kg, po; type: organism-based; conditions: in vivo
Rattus norvegicus [39] = species: Rattus norvegicus; assay: Toxicity in rat assessed as darkened blood; type: organism-based; conditions: in vivo
Rattus norvegicus [40] = species: Rattus norvegicus; assay: Toxicity in rat assessed as hunched posture; type: organism-based; conditions: in vivo
Mus musculus [41] = assay: Toxicity in mouse assessed as hunched posture at 60 to 80 mg/kg, po; type: organism-based; conditions: in vivo
[42] = Fraction unbound in mouse plasma at 60 to 80 mg/kg, po; type: ADME, organism-based
[43] = Cmax in mouse at 100 mg/kg, ip; type: ADME, organism-based; set-up: dose 100 mg/kg, route intraperitoneal; conditions: in vivo
Mus musculus [44] = assay: fCmax in mouse at 100 mg/kg, ip; type: ADME, organism-based; conditions: in vivo; method in brief: as §2
[45] = Fraction unbound in mouse plasma at 100 mg/kg, ip; type: ADME, organism-based
Mus musculus [46] = assay: fCmax associated with acute adverse effect in mouse at 100 mg/kg, ip; type: ADME, organism-based; conditions: in vivo; method in brief: as §2
[47] = Ratio of fCmax associated with acute adverse effect in mouse at 100 mg/kg, ip to IC50 for PAK1/2-mediated phosphorylation of MEK1 at serine 298 in human EBC1 cells
[48] = Cmax associated with acute adverse effect in mouse at 100 mg/kg, ip; type: ADME, organism-based; set-up: dose 100 mg/kg, route intraperitoneal; conditions: in vivo; method in brief: as §1
Mus musculus [49] = assay: Toxicity in mouse at 100 mg/kg, ip; type: organism-based; conditions: in vivo
Mus musculus [50] = assay: fCmax associated with acute adverse effect in mouse at 150 to 300 mg/kg, ip; type: ADME, organism-based; conditions: in vivo; method in brief: as §2
[51] = Ratio of fCmax associated with acute adverse effect in mouse at 150 to 300 mg/kg, ip to IC50 for PAK1/2-mediated phosphorylation of MEK1 at serine 298 in human EBC1 cells; method in brief: as §4
[52] = Fraction unbound in mouse plasma at 150 to 300 mg/kg, ip; type: ADME, organism-based
[53] = Cmax associated with acute adverse effect in mouse at 150 to 300 mg/kg, ip; type: ADME, organism-based; conditions: in vivo; method in brief: as §1

CNc1ncc2cc(-c3ccc(-n4cncc(C)c4=O)cc3Cl)c(=O)n(CCOC)c2n1
Cmax [1]: 14 µM | Ki [2]: 22 nM | Ratio [3]: 1 | fCmax (Mus musculus [4]): 0.85 µM | IC50 [5]: 800 nM | fraction unbound [6]: 0.059 | Ki [7]: 39 nM

CNc1ncc2cc(-c3ccc(-n4cccc(C)c4=O)cc3Cl)c(=O)n(CCC3(F)CN(C)C3)c2n1
Activity (Mus musculus [8]): Toxic | concentration at 0.25 h [9]: 2.8 µM | Cmax [10]: 2.8 µM | Selectivity ratio (Homo sapiens): 57 | solubility kinetic [11]: 117 µM (≈ 59.6 µg/mL) | efflux ratio at 1 h, 10 µM [12]: 2 | Ratio [13]: 1 | Ki [2]: 0.95 nM | Cp(f) (Plasma): 0.088 µM | Activity (Mus musculus [14]): Toxic | concentration at 0.25 h [15]: 2.24 µM | logD [16]: 1.8 | fraction unbound [17]: 0.032 | IC50 [5]: 33 nM | concentration at 0.5 h [18]: 1.89 µM | Activity (Mus musculus [19]): Toxic | Papp A→B at 1 h, 10 µM [20]: 6.9 ×10⁻⁶ cm/s | fCmax (Mus musculus [21]): 0.088 µM | Ki [7]: 2 nM

Cc1cncc(-c2ccc(-c3cc4cncnc4n(C[C@H]4CC[C@H](N)CC4)c3=O)c(Cl)c2)n1
Ki [2]: 372 nM | Ratio [22]: 1 | IC50 [5]: 6000 nM | fCmax (Mus musculus [23]): 6.1 µM | Cmax [24]: 59 µM | fraction unbound [25]: 0.104 | Ki [7]: 940 nM

Cc1nccn(-c2ccc(-c3cc4cnc(NC5COC5)nc4n(CC4CCNCC4(F)F)c3=O)c(Cl)c2)c1=O (single isomer, unassigned)
Cmax [26]: 12 µM | Ki [2]: 5.2 nM | Ratio [27]: 1 | IC50 [5]: 280 nM | fraction unbound [28]: 0.076 | fCmax (Mus musculus [29]): 0.89 µM | Ki [7]: 4.6 nM

CCn1c(=O)c(-c2ccc(-c3cncc(C)n3)cc2Cl)cc2cnc(NCCC3CCN(C)CC3)nc21
Cmax [30]: 4 µM | Cmax [31]: 16 µM | Activity (Mus musculus [32]): Toxic | fCmax (Rattus norvegicus [33]): 0.076 µM | Activity (Rattus norvegicus [34]): Toxic | Activity (Mus musculus [35]): Toxic | fCmax (Mus musculus [36]): 0.27 µM | Activity (Rattus norvegicus [37]): Toxic | Activity (Mus musculus [38]): Toxic | Activity (Rattus norvegicus [39]): Toxic | Activity (Rattus norvegicus [40]): Toxic | Activity (Mus musculus [41]): Toxic | fraction unbound [42]: 0.017

CNc1ncc2cc(-c3ccc(-n4ccc(C)cc4=O)cc3Cl)c(=O)n(C[C@H]3CNCCO3)c2n1
Ki [2]: 943 nM | Cmax [43]: 40 µM | fCmax (Mus musculus [44]): 5.7 µM | fraction unbound [45]: 0.143 | IC50 [5]: > 30000 nM | Ki [7]: 2300 nM

CCc1cccn(-c2ccc(-c3cc4cnc(NC)nc4n(C[C@H]4CNCCO4)c3=O)c(Cl)c2)c1=O
fCmax (Mus musculus [46]): 0.76 µM | Ki [2]: 11 nM | Ratio [47]: 1 | fraction unbound [45]: 0.027 | IC50 [5]: 240 nM | Cmax [48]: 28 µM | Activity (Mus musculus [49]): Toxic | Ki [7]: 9.5 nM

CNc1ncc2cc(-c3ccc(-n4cccc(C)c4=O)cc3C3CC3)c(=O)n(C[C@@H]3CNCCO3)c2n1
Ki [2]: 950 nM | fCmax (Mus musculus [50]): 1.6 µM | Ratio [51]: 1 | IC50 [5]: 15000 nM | Ki [7]: 3670 nM | fraction unbound [52]: 0.025 | Cmax [53]: 63 µM
